High-throughput results from PubChem.
Only some compounds are listed: those with a hit (about 4% of all), similar ones and a draw of the others.
XBP1 UPR activ = adaptive UPR (XBP1) activation. CHO-XBP1 luciferase reporter, IRE1-XBP1 UPR activation, luminescence; percent of tunicamycin response, DMSO as zero. activation, % at 20 µM. 330,000 tested, 0.33% active;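 active = versus positive control, 20 µM dose yields 30% or more activation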;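 note: 100% = tunicamycin at 10 µg/mL and 0% = DMSO only wells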
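Material – CHO cell line with stable XBP1 luciferase reporter · Buffer or medium – F12 plus 10% FBS · Compound – single point, 20 µM final compound, 1% DMSO · Schedule – 16-18 h cell attachment at 37 °C, then 6 h compound exposure · Signal – Steady-Glo luminescence read · Benchmarks – high control tunicamycin 10 µg/mL final, low control DMSO vehicle only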
Exocytosis inh = blocks lytic granule exocytosis; inhibition, % at 10 µM; TALL-104 LAMP-1 surface exposure, flow cytometry; cells stimulated with thapsigargin and PMA; AID 651702; 360,000 tested, 0.66% active;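 active = inhibition above about 55%, limit read from the data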
ABHD5-PLIN5 inh = blocks binding of human ABHD5 to perilipin-5 | Split G. princeps luciferase complementation, luminescence, 4 h | Q00G26+Q8WTS1 | 360,000 tested, 0.78% active | inhibition, % at 4 µM;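 active = inhibition above the mean inhibition across every tested compound plus 3 SD, cut at about 22% in these data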;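 note: 0% = DMSO only wells and the 100% control is not disclosed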
Target sequence (Q00G26 whole entry, looked up): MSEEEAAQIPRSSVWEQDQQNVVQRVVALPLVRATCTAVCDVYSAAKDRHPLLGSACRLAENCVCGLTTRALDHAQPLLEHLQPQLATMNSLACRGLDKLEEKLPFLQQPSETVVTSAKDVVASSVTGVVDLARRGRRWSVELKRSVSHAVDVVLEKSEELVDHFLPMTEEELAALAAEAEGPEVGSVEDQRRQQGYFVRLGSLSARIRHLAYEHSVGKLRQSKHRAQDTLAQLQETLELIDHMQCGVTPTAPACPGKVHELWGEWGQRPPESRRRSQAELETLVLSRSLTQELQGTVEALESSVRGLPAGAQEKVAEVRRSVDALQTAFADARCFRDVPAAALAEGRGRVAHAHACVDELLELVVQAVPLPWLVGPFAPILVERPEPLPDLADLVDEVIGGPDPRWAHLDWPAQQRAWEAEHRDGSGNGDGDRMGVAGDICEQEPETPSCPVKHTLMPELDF
Target sequence (Q8WTS1 whole entry, looked up): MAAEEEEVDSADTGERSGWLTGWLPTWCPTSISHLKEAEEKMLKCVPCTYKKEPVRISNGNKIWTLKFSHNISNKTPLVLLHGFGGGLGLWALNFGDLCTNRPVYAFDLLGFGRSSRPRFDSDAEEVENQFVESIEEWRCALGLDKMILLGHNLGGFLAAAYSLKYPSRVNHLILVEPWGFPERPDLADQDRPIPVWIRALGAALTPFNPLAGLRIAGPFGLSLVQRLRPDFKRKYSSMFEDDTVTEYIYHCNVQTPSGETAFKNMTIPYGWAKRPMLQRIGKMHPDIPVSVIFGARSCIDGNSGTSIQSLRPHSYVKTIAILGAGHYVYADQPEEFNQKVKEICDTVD
Mdm2-MdmX inh = human Mdm2/MdmX binding inhibition. O15151+Q00987. SaOS-2 split-luciferase Mdm2/MdmX complementation, luminescence. AID 485346. 330,000 tested, 3% active. inhibition, % at 8 µM;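 active = inhibition of at least 50% at 8 µM in the primary screen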
UPR CHOP act = apoptotic UPR (CHOP) activation | CHO-CHOP luciferase reporter, luminescence; percent of tunicamycin response over DMSO baseline | activation, % at 10 µM | 330,000 tested, 0.34% active | AID 449763;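 active = at 10 µM dose, activation of 40% or more, normalized to positive control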;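 note: 100% = tunicamycin at 10 µg/mL and 0% = DMSO alone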
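Assay system: CHO cells with stable CHOP pathway luciferase reporter; Buffer or medium: F12 plus 10% serum; Times: 16-18 h cell attachment, then 6 h compound exposure, 37 °C; Signal: luciferase luminescence; Read-out basis: percent activation relative to tunicamycin control; Control set: tunicamycin high control, DMSO low control.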
UPR CHOP confirm = confirmation of apoptotic unfolded protein response (CHOP) activators. shares compounds with UPR CHOP act. CHO-CHOP cells, CHOP-luciferase reporter luminescence; percent of tunicamycin response, DMSO as zero. activation, % at 10 µM. 1,000 tested, 64% active; in the data active = activation above about 33%;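 note: 0% = DMSO wells and 100% = tunicamycin 10 µg/mL wells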
XBP1 UPR conf = adaptive UPR (XBP1) activation, confirmed; shares compounds with XBP1 UPR activ; AID 485299; activation, % at 20 µM; CHO-XBP1 IRE1-XBP1 luciferase reporter, luminescence; 1,000 tested, 63% active;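 active = reporter signal at least 30% of the positive control's activation in two or more of four replicate wells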;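 note: plate controls were DMSO negative control for no effect and tunicamycin 10 µg/mL positive control for full effect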
Mdm2 MdmX conf = confirmation of human Mdm2/MdmX interaction inhibitors; 10,000 tested, 55% active; Mdm2-MdmX binding, luminescent assay; shares compounds with Mdm2-MdmX inh; inhibition, % at 8 µM; in the data active = inhibition above about 40%
FLuc counter = inhibits full-length luciferase, flagging false Mdm2/MdmX hits. shares compounds with Mdm2-MdmX inh. SaOS-2 full-length luciferase counterscreen, luminescence. inhibition, % at 8 µM. 6,200 tested, 77% active;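 active = mean inhibition at 8 µM reaching about 37%, which flags the compound as non-specific, limit read from the data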;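 note: p53-null SaOS-2 cells with luciferase driven by a doxycycline-inducible promoter; compound on cells about two nights before reading with doxycycline added after day one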
* = called active by the depositor.

O=C(CCl)Nc1ccc(-c2ccccc2)cc1 was read as XBP1 UPR activ 2.1, Exocytosis inh 3.6, ABHD5-PLIN5 inh -1.2, Mdm2-MdmX inh 96.0*, UPR CHOP act 42.8*, UPR CHOP confirm 47.3*, Mdm2 MdmX conf 98.7* and FLuc counter 50.3*.
For Cc1c(C(=O)NCc2cccs2)oc2ccccc12 the results were XBP1 UPR activ 0.3, Exocytosis inh -0.6, ABHD5-PLIN5 inh -0.3, Mdm2-MdmX inh -16.4 and UPR CHOP act 0.5.
`COc1ccc2cc(C)c3nnc(SCC(=O)Nc4nc(-c5ccc(F)cc5)cs4)n3c2c1` gave XBP1 UPR activ 215.8*, Exocytosis inh -3.8, ABHD5-PLIN5 inh -4.5, Mdm2-MdmX inh 86.4*, UPR CHOP act 160.4*, UPR CHOP confirm 88.3*, XBP1 UPR conf 216.5* and Mdm2 MdmX conf 25.1.
Screening N#C/C(=C\c1ccc(OCc2ccccc2)cc1)C(=O)Nc1nc2c(s1)CCN(Cc1ccccc1)C2 returned XBP1 UPR activ 42.1*, Exocytosis inh -1.3, ABHD5-PLIN5 inh -5.2, Mdm2-MdmX inh 8.4, UPR CHOP act 91.5*, UPR CHOP confirm 145.1* and XBP1 UPR conf 132.2*.
CC1(C)Cc2c(sc(NC(=O)COc3cccc4ccccc34)c2C#N)C(C)(C)N1 was read as XBP1 UPR activ 25.1, Exocytosis inh 45.2, ABHD5-PLIN5 inh -6.0, Mdm2-MdmX inh 98.3*, UPR CHOP act 54.0*, UPR CHOP confirm 19.1, Mdm2 MdmX conf 99.5* and FLuc counter 50.5*.
Screening CNc1oc(-c2cccs2)nc1S(=O)(=O)c1ccccc1 returned XBP1 UPR activ -2.4, Exocytosis inh 10.4, ABHD5-PLIN5 inh -0.8, Mdm2-MdmX inh 7.1 and UPR CHOP act 1.9.
COc1ccccc1Cn1c(=S)[nH]c2cc(C(=O)N3CCN(c4ccccc4OC)CC3)ccc2c1=O was read as XBP1 UPR activ -4.9, Exocytosis inh -2.8, ABHD5-PLIN5 inh 6.4, Mdm2-MdmX inh 60.8*, UPR CHOP act 83.6*, UPR CHOP confirm 0.9, Mdm2 MdmX conf 42.5* and FLuc counter 54.0*.
Screening COc1ccc(CN(C(=O)c2cc(=O)c3ccccc3o2)C2CCS(=O)(=O)C2)cc1 (centres undefined) returned XBP1 UPR activ -2.5, Exocytosis inh -0.3, ABHD5-PLIN5 inh 6.5, Mdm2-MdmX inh 48.1 and UPR CHOP act 1.8.
`CCCN1CCN(CC(=O)Nc2nc3ccccc3s2)CC1` gave XBP1 UPR activ -5.4, Exocytosis inh 0.1, ABHD5-PLIN5 inh 0.0, Mdm2-MdmX inh -5.5 and UPR CHOP act 0.8.
For CC(=O)Nc1c(Cl)c(Cl)c2c(c1Cl)Cc1cc(Cl)ccc1-2 the results were Exocytosis inh -19.9 and ABHD5-PLIN5 inh -3.3.
`O=C(/C(=N/N=C/c1ccc(O)c(O)c1)c1ccccc1)c1ccccc1` gave XBP1 UPR activ 41.1*, Exocytosis inh 0.3, ABHD5-PLIN5 inh 1.4, Mdm2-MdmX inh -5.2, UPR CHOP act 85.9*, UPR CHOP confirm 63.4* and XBP1 UPR conf 30.4*.
`COc1cc(OC)c(NC2=CC(=O)C(=O)c3ccccc32)cc1Cl` gave XBP1 UPR activ 20.5, Exocytosis inh 6.4, ABHD5-PLIN5 inh -15.9, Mdm2-MdmX inh 69.8*, UPR CHOP act 53.4*, UPR CHOP confirm 18.1, Mdm2 MdmX conf 65.5* and FLuc counter 46.3*.
